The test system of assay [1] is Lactuca sativa. In words: Phytotoxicity against Lactuca sativa cv. Burpee's Iceberg (lettuce) assessed as reduction in chlorophyll content compound treated at 100 uM in darkness after 7 days followed by exposure to white light by spectrophotometry. It is filed as functional, organism-based. The gist of the method: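 Seedlings were treated in wells with 1% acetone final and kept in foil-wrapped darkness at 26 °C for 7 days. They then received 5 min of white light (80 µmol s⁻¹ m⁻² PAR) and were returned to darkness for 1 h. Ten cotyledon pairs were weighed and extracted in DMSO in the dark. Chlorophyll was read at 645/663 nm and compared with the solvent control.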

Assay [2] relates to Lactuca sativa. In words: Phytotoxicity against Lactuca sativa cv. Burpee's Iceberg (lettuce) assessed as reduction in chlorophyll content at 100 uM after 7 days by spectrophotometry. It is filed as functional, organism-based. The gist of the method: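 Seeds grown in 24-well plates in water with 3% acetone, at 26 °C under continuous light (173 µmol s⁻¹ m⁻²) for 7 days. Cotyledons from three plants per well were weighed and extracted in 2 mL DMSO at 60 °C for 2 h, then diluted with 1 mL more DMSO. A645 and A663 were read and converted to total chlorophyll (20.2A645 + 8.02A663). Values were normalized to cotyledon weight.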

For assay [3], the system named is Lactuca sativa. In words: Phytotoxicity against Lactuca sativa cv. Burpee's Iceberg (lettuce) assessed as unbranched root tips at 10 uM after 7 days by spectrophotometry relative to control. The class given is functional, organism-based.
Assay [4] has as its system Allium cepa. In words: Phytotoxicity against Allium cepa (onion) assessed as accumulation of cells at metaphase in root tips at 33 uM measured on day 7 of compound treatment by microscopy. The class given is functional, organism-based. In outline: (§1)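 Ten surface-sterilized onion seeds were placed on filter paper in 6-cm dishes with 1 mL of water containing compound (final 0.05% acetone). Controls received water or acetone/water. Dishes were kept at 25 °C under a 16 h photoperiod at 173 µmol s⁻¹ m⁻². On day 7, root tips were fixed (HOAc/EtOH 1:3), hydrolyzed in 5 N HCl for 1 h, and Feulgen-stained with Schiff's reagent for 45 min. At least 1000 cells per slide were scored at 40×.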

Assay [5] has as its system Allium cepa. Briefly: Phytotoxicity against Allium cepa (onion) assessed as accumulation of cells at prophase in root tips at 33 uM measured on day 7 of compound treatment by microscopy. The class given is functional, organism-based. In outline:
as §1

Assay [6] deals with Allium cepa. In words: Phytotoxicity against Allium cepa (onion) assessed as inhibition of mitosis in root tips at 100 uM measured on day 7 of compound treatment by microscopy. The class given is functional, organism-based. The gist of the method:
as §1

The test system of a further assay is Agrostis stolonifera. Briefly: Phytotoxicity against Agrostis stolonifera assessed as mortality at 333 uM after 12 days. It is filed as functional, organism-based. The gist of the method: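 Seeds (10 mg) per well of 24-well plates in 250 µL water containing 3% acetone as final concentration; solvent-only controls. Plates were sealed and incubated at 26 °C under continuous light at 173 µmol s⁻¹ m⁻². Concentrations tested were 10, 33, 100 and 333 µM. Phytotoxicity was scored visually against untreated controls.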

Assay [7] has as its system Lactuca sativa. In words: Phytotoxicity against Lactuca sativa cv. Burpee's Iceberg (lettuce) assessed as blunt root tips at 10 uM after 7 days by spectrophotometry relative to control. It is filed as functional, organism-based.
Assay [8] concerns Lactuca sativa. In words: Phytotoxicity against Lactuca sativa cv. Burpee's Iceberg (lettuce) assessed as reduction in radical length at 10 uM after 7 days by spectrophotometry relative to control. The class given is functional. On the set-up: scale not given: the % may be the effect or the level left. In outline: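 Lettuce seeds were set in multiwell plates with test material supplied from acetone in DDI water (3% acetone final). Controls received acetone and water only. Plates were sealed and kept at 26 °C under continuous light at 173 µmol s⁻¹ m⁻² for 7 days. Root lengths, together with plant weight and chlorophyll content, were compared against untreated controls.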

For assay [9], the system named is Lemna aequinoctialis. Briefly: Phytotoxicity against Lemna paucicostata assessed as tissue degradation at 250 uM after 4 to 5 days. The class given is functional, organism-based.
Assay [10] relates to Lemna aequinoctialis. In words: Phytotoxicity against Lemna paucicostata assessed as growth inhibition at 100 uM after 4 to 5 days. It is filed as functional, organism-based. The gist of the method: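 Hoagland medium at pH 5.5 was filter-sterilized in 6-well plates, with compound added in acetone or EtOH (1% final). Two three-frond colonies from 4- to 5-day-old stock cultures were placed per well. Total frond area was recorded by image analysis from day 0 to day 7.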

Calls of active or inactive are those of the source. The rule behind the calls is not given here.

For `COc1c2occc2cc2ccc(=O)oc12` [METHOXSALEN], the result in the assay on Lactuca sativa [1] was inactive. Also, the result in the assay on Lactuca sativa [2], with Lactuca sativa [3], with Allium cepa [4], in the assay with Allium cepa [5], with Agrostis stolonifera and in the assay with Lactuca sativa [7] was Active. Also, in the assay on Allium cepa [6], the inhibition result is “Active”. Also, in the assay on Lactuca sativa [8], the Activity was found to be 39%.

Take `Cn1c(-c2ccc3c(c2)OCO3)cc(=O)c2ccccc21`: in the assay on Lactuca sativa [1], the outcome was inactive. The result in the assay on Lactuca sativa [2], with Lemna aequinoctialis [9] and in the assay on Agrostis stolonifera was Active. Further, the inhibition result with Allium cepa [6] was “Active”. In the assay on Lemna aequinoctialis [10], the “growth inhibition (GI)” value is “Active”.

For `COc1c2ccoc2cc2oc(=O)ccc12`, the result in the assay with Lactuca sativa [3], in the assay on Lactuca sativa [7] and with Lactuca sativa [8] was inactive. In addition, the inhibition entry with Allium cepa [6] was “Active”. The outcome in the assay on Agrostis stolonifera was Active.

The values are drawn from ChEMBL document CHEMBL3044723, “Phytotoxins from the leaves of Ruta graveolens” (2004).
